Like-named read-outs stand apart in the source and are kept apart here.
Experiments:
GTB [1] = target: T1, GTB (Homo sapiens, UniProt P16442, G235S/G268A/L266M/R176G); settings: read-out: KD from ITC; UDP binding to GTB:H-Dis; cited from earlier work
T1 sequence (P16442 64-354 R176G/G235S/L266M/G268A limits assumed): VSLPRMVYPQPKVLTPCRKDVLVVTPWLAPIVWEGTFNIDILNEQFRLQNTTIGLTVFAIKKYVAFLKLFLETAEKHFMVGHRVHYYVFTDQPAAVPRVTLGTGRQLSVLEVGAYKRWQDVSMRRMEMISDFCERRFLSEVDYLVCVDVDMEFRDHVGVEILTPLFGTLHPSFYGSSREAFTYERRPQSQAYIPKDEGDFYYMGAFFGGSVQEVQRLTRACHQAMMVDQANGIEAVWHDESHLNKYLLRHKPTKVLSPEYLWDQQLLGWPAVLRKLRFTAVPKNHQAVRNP

GTB [2] = target: T1, GTB; experiment: methyl TROSY CSP titration, TITAN lineshape analysis; format: binding; settings: for Kd: K D
In short: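 Enzyme expressed in D₂O-based M9 minimal medium with ¹³C-methyl precursors, IPTG-induced, and purified by cation-exchange and UDP-affinity chromatography. Ligand titrated at constant protein concentration, with a 2D [¹³C,¹H] HMQC at each point. Kd and koff from a global multi-peak TITAN two-state fit; apo parameters fixed from the ligand-free spectrum; 200-run bootstrap residual resampling.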

[3] = GTB in presence of saturating B-Tris
[4] = GTB in presence of saturating H-Dis
[5] = GTB in presence of saturating H-Tris I
[6] = GTB in presence of saturating H-Tris II
[7] = GTB in presence of saturating H-Tris III
[8] = GTB in presence of saturating H-Tris IV
[9] = GTB in presence of saturating H-Tris V
[10] = GTB in presence of saturating H-Tris VI
[11] = apo GTB, donor-type ligands, Mg2+, 298 K

O=c1ccn([C@@H]2O[C@H](COP(=O)(O)OP(=O)(O)O)[C@@H](O)[C@H]2O)c(=O)[nH]1 [UDP, uridine diphosphate]
Kd (GTB [1]): 27 µM
koff (GTB [2]; [3]): 18 ± 1 s⁻¹
kon (GTB [2]; [3]): 28000 M⁻¹ s⁻¹
koff (GTB [2]; [4]): 2.6 ± 0.3 s⁻¹
kon (GTB [2]; [4]): 25000 M⁻¹ s⁻¹
off-rate constant koff (GTB [2]; GTB in presence of saturating H-Dis, from titration analysis (Table 3)): 2.6 Hz
koff (GTB [2]; [5]): 2.2 ± 0.2 s⁻¹
kon (GTB [2]; [5]): 58000 M⁻¹ s⁻¹
koff (GTB [2]; [6]): 1.7 ± 0.3 s⁻¹
kon (GTB [2]; [6]): 280000 M⁻¹ s⁻¹
koff (GTB [2]; [7]): 3.6 ± 0.5 s⁻¹
kon (GTB [2]; [7]): 120000 M⁻¹ s⁻¹
koff (GTB [2]; [8]): 12 ± 1 s⁻¹
kon (GTB [2]; [8]): 190000 M⁻¹ s⁻¹
koff (GTB [2]; [9]): 3.4 ± 0.3 s⁻¹
kon (GTB [2]; [9]): 120000 M⁻¹ s⁻¹
koff (GTB [2]; [10]): 2.2 ± 0.2 s⁻¹
kon (GTB [2]; [10]): 69000 M⁻¹ s⁻¹
kon multiplied by the UDP concentration (comparable to kAB) (GTB [2]; GTB saturated with H-Dis, kon=2.5×10^4 M^−1s^−1 times 250 μM UDP): ca. 6.3 Hz
Kd (GTB [2]; [3]): 660 ± 10 µM
Kd (GTB [2]; [4]): 103 ± 2 µM
Kd (GTB [2]; [5]): 38 ± 1 µM
Kd (GTB [2]; [6]): 6 ± 1 µM
Kd (GTB [2]; [7]): 29 ± 1 µM
Kd (GTB [2]; [8]): 65 ± 2 µM
Kd (GTB [2]; [9]): 31 ± 1 µM
Kd (GTB [2]; [10]): 32 ± 1 µM
Kd (GTB [2]; [11]): 161 ± 3 µM
koff (GTB [2]; [11]): 243 ± 7 s⁻¹
kon (GTB [2]; [11]): 1.5e+06 M⁻¹ s⁻¹

Reference: publication PMC6591795 (ChemistryOpen, 2019)
